Assay results of several laboratories.
Protocols differ between the studies behind these lines.
Cell line: HCT-116
Effect on: cell growth or viability

CCCCCCCCCCONC(N)=O  IC50 (imaging): > 600 µM
O=Cc1ccc(CO)o1  IC50 (WST-1; 48 h): 83.1 µM
O=C(O)C[C@H](O)C[C@H](O)/C=C/c1c(C2CC2)nc2ccccc2c1-c1ccc(F)cc1  IC50 (SRB; 72 h): 7.46 mg/L
CCN(CC)C(=S)NC(=O)c1ccc2ccccc2c1  IC50 (48 h): 5.07 µM
COc1c(C)cnc(COc2ccc(NC(=O)Nc3ccc(Cl)c(C(F)(F)F)c3)cc2)c1C  IC50 (MTT; 72 h): 8.17 µM
CSc1nc(/N=C/c2ccc(O)cc2)n(-c2ccc(C(=O)O)cc2)n1  IC50 (MTT): 68.1 µM
COC(=O)/C=C1\S/C(=N\C(=O)c2ccc3ccccc3c2)N(C2CCCCC2)C1=O  IC50 (48 h): 12.2 µM
CC1=C(O)C(=O)C=C2C1=CC=C1[C@@]2(C)CC[C@@]2(C)[C@@H]3C[C@](C)(C(=O)OCCCCCCCCO)CC[C@]3(C)CC[C@]12C  IC50 (MTT; 48 h): 0.58 µM
CSc1nc(/N=C/c2cc([N+](=O)[O-])ccc2O)n(-c2ccc(C(=O)O)cc2)n1  IC50 (MTT): 60.3 µM
COc1ccc(NC(=O)Nc2ccc(OCc3nccc(OCC(F)(F)F)c3C)cc2)cc1  IC50 (MTT; 72 h): 19.2 µM
Nc1ncnc2c1ncn2[C@@H]1O[C@H](CO)[C@@H](O)[C@H]1O  IC50 (WST-1; 48 h): 41.8 µM
CC1=C(O)C(=O)C=C2C1=CC=C1[C@@]2(C)CC[C@@]2(C)[C@@H]3C[C@](C)(C(=O)OCCCBr)CC[C@]3(C)CC[C@]12C  IC50 (MTT; 48 h): 0.52 µM
O=C(NC(=S)NCCCNC(=S)NC(=O)c1ccc2ccccc2c1)c1ccc2ccccc2c1  IC50 (48 h): 1.23 µM
CC1=C(O)C(=O)C=C2C1=CC=C1[C@@]2(C)CC[C@@]2(C)[C@@H]3C[C@](C)(C(=O)OCCCN4C(=O)C5C=CC=CC5C4=O)CC[C@]3(C)CC[C@]12C (some centres unmarked)  IC50 (MTT; 48 h): 0.64 µM
C=CC(=O)N1CCC[C@@H](n2nc(-c3ccc(Oc4ccccc4)cc3)c3c(N)ncnc32)C1  IC50: > 10 µM
COc1cccc2c1C(=O)c1c(O)c3c(c(O)c1C2=O)C[C@@](O)(C(=O)CO)C[C@@H]3O[C@H]1C[C@H](N)[C@H](O)[C@H](C)O1  IC50 (SRB): 57.8 µM
CCC[C@H](Nc1nc(-c2ccc(NC(=O)NCC)c(OC)c2)ncc1C)c1cccnc1  IC50 (fluorescence; 72 h): 0.0477 µM
O=C(NC(=S)Nc1ccc([N+](=O)[O-])cc1)c1ccc2ccccc2c1  IC50 (48 h): 6.09 µM
CSc1nc(/N=C/c2cc(C)ccc2O)n(-c2ccc(C(=O)O)cc2)n1  IC50 (MTT): 43.9 µM
CCn1c(-c2nnc(NC(=O)c3cc4c([nH]c5ccccc54)c(-c4ccc(OC)cc4)n3)s2)cc2ccccc21  IC50 (MTT; 72 h): 19.9 µM
Cc1c(OCC(F)(F)F)ccnc1COc1ccc(NC(=O)Nc2ccc(Cl)cc2)cc1  IC50 (MTT; 72 h): 3.9 µM
O=C(Nc1nnnn1C1CCCCC1)c1ccc2ccccc2c1  IC50 (48 h): 3.06 µM
NC(=O)NOCCCCCCCCCCCCCCCCCCCC[P+](c1ccccc1)(c1ccccc1)c1ccccc1  IC50 (imaging): 0.23 µM
COc1cc([C@@H]2c3cc4c(cc3[C@@H](O[C@@H]3O[C@@H]5CO[C@@H](C)O[C@H]5[C@H](O)[C@H]3O)[C@H]3COC(=O)[C@H]23)OCO4)cc(OC)c1O  IC50 (MTS; 48 h): 23.3 µM
COc1c(C)cnc(COc2ccc(NC(=O)Nc3cc(F)cc(F)c3)cc2)c1C  IC50 (MTT; 72 h): 10.8 µM
CC1=C(O)C(=O)C=C2C1=CC=C1[C@@]2(C)CC[C@@]2(C)[C@@H]3C[C@](C)(C(=O)OCCCCCO)CC[C@]3(C)CC[C@]12C  IC50 (MTT; 48 h): 0.48 µM
CS(=O)(=O)c1nc(N)n(-c2ccc(C(=O)O)cc2)n1  IC50 (MTT): 48.5 µM
CCn1c(-c2nnc(NC(=O)c3cc4c([nH]c5ccccc54)c(-c4cc(OC)c(OC)c(OC)c4)n3)s2)cc2ccccc21  IC50 (MTT; 72 h): 18.7 µM
COCCCOc1ccnc(COc2ccc(NC(=O)Nc3ccc(OC)cc3)cc2)c1C  IC50 (MTT; 72 h): 12.7 µM
O=c1cc(CCl)c2c(O)cc(O)cc2o1  IC50 (MTT; 36 h): > 20 µM
CC(C)C[C@H](NC(=O)[C@H](Cc1ccccc1)NC(=O)c1cnccn1)B(O)O  IC50 (ATP luminescence): 0.0097 µM
COc1ccnc(COc2ccc(NC(=O)Nc3ccc(F)cc3)cc2)c1OC  IC50 (MTT; 72 h): 22.3 µM
COc1ccc2oc(=O)cc(CCl)c2c1  IC50 (MTT; 36 h): > 20 µM
Cn1c(-c2nnc(NC(=O)c3cc4c([nH]c5ccccc54)c(-c4ccccc4)n3)s2)cc2ccccc21  IC50 (MTT; 72 h): 10.3 µM
Cc1c(O)ccc2ccc(=O)oc12  IC50 (MTT; 36 h): > 20 µM
O=C(NC(=S)NCc1ccc(CNC(=S)NC(=O)c2ccc3ccccc3c2)cc1)c1ccc2ccccc2c1  IC50 (48 h): 1.35 µM
Cc1cc(C)n(-c2nc(Nc3ccc(Cl)cc3)nc(-n3nc(C)cc3C)n2)n1  IC50 (MTT; 72 h): 11 µM
COC(=O)c1ccc(-n2nc(SC)nc2N)cc1  IC50 (MTT): 39.1 µM
COCCCOc1ccnc(COc2ccc(NC(=O)Nc3ccc(Cl)c(C(F)(F)F)c3)cc2)c1C  IC50 (MTT; 72 h): 10.1 µM
Clc1ccc(C[n+]2cn(CCc3ccccc3)c3ccccc32)cc1  IC50 (MTT; 72 h): 18.4 µM
COc1ccc(-c2nc(C(=O)Nc3nnc(-c4cc5ccccc5[nH]4)s3)cc3c2[nH]c2ccccc23)cc1  IC50 (MTT; 72 h): 4.78 µM
CC[C@H](C)C(=O)O[C@H]1CCC=C2C=C[C@H](C)[C@H](CC[C@@H]3C[C@@H](O)CC(=O)O3)[C@H]21  IC50 (SRB; 72 h): 4.57 mg/L
O=c1cc(CCl)c2cc(O)ccc2o1  IC50 (MTT; 36 h): > 20 µM
COCCCOc1ccnc(COc2ccc(NC(=O)Nc3ccc(F)cc3)cc2)c1C  IC50 (MTT; 72 h): 6.44 µM
CSc1nc(/N=C/c2cccc(O)c2)n(-c2ccc(C(=O)O)cc2)n1  IC50 (MTT): 70.1 µM
O=C(NC(=S)N1CCCC1)c1ccc2ccccc2c1  IC50 (48 h): 6.22 µM
FC(F)(F)c1ccc(C(c2c[nH]c3ccccc23)c2c[nH]c3ccccc23)cc1  IC50 (ATP luminescence; 22 h): 9.3 µM
